# From ChEMBL document CHEMBL1671686, “Carbapenem-resistant KPC-2-producing Escherichia coli in a Tel Aviv Medical Center, 2005 to 2008” (2010)
# Tests used:
# Type in all cases: functional
# Escherichia coli [1] = assay: Antimicrobial activity against Escherichia coli isolate 157 expressing beta-lactamase KPC2, CTX-M-15, TEM and PFGE cluster 3 isolated from urine of patient by vitek-2 method in presence of beta-lactamase inhibitor Tazobactam; settings: isolate 157, Urine
# Procedure, shortened: (§1)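 Antibiotic susceptibility of clinical carbapenem-resistant E. coli isolates (collected Feb 2005–Oct 2008) determined on the automated Vitek-2 system.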
# Escherichia coli [2] = assay: Antimicrobial activity against Escherichia coli isolate 157T expressing beta-lactamase KPC2 and PFGE cluster 3 isolated from urine of patient by vitek-2 method in presence of beta-lactamase inhibitor Tazobactam
# Procedure, shortened: (§2)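 Transformants were made by electroporating purified plasmids from clinical isolates into E. coli DH10B. They were selected on LB agar with 100 μg/ml ampicillin and PCR-screened for blaKPC. Susceptibility was then tested on Vitek-2.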
# Escherichia coli [3] = assay: Antimicrobial activity against Escherichia coli isolate 329 expressing beta-lactamase KPC2, CTX-M-2, TEM and PFGE cluster 2 isolated from blood of patient by vitek-2 method in presence of beta-lactamase inhibitor Tazobactam; procedure, shortened: as §1
# Escherichia coli [4] = assay: Antimicrobial activity against Escherichia coli isolate 329T expressing beta-lactamase KPC2 and PFGE cluster 2 isolated from blood of patient by vitek-2 method in presence of beta-lactamase inhibitor Tazobactam; procedure, shortened: as §2
# Escherichia coli [5] = assay: Antimicrobial activity against Escherichia coli isolate 339 expressing beta-lactamase KPC2, TEM and PFGE cluster 5 isolated from peritoneal fluid of patient by vitek-2 method in presence of beta-lactamase inhibitor Tazobactam
# Procedure, shortened: (§3)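 Clinical carbapenem-resistant E. coli isolates collected at one hospital, February 2005 to October 2008. […] Susceptibilities came from automated Vitek-2 testing.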
# Escherichia coli [6] = assay: Antimicrobial activity against Escherichia coli isolate 339T expressing beta-lactamase KPC2 and PFGE cluster 5 isolated from peritoneal fluid of patient by vitek-2 method in presence of beta-lactamase inhibitor Tazobactam
# Procedure, shortened: (§4)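 Test strains were E. coli DH10B transformants. Plasmids purified from the clinical isolates were electroporated in, transformants selected on LB agar with 100 μg/ml ampicillin, and colonies PCR-screened for blaKPC. Susceptibility of the transformants was then determined by automated Vitek-2 testing.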
# Escherichia coli [7] = assay: Antimicrobial activity against Escherichia coli isolate 360 expressing beta-lactamase KPC2, CTX-M-15, OXA-9, TEM and PFGE cluster 1 isolated from urine of patient by vitek-2 method in presence of beta-lactamase inhibitor Tazobactam; settings: isolate 360, Urine; procedure, shortened: as §1
# Escherichia coli [8] = assay: Antimicrobial activity against Escherichia coli isolate 360T expressing beta-lactamase KPC2, OXA-9 and PFGE cluster 1 isolated from urine of patient by vitek-2 method in presence of beta-lactamase inhibitor Tazobactam; procedure, shortened: as §4
# Escherichia coli [9] = assay: Antimicrobial activity against Escherichia coli isolate 386 expressing beta-lactamase KPC2, CTX-M-15, OXA-9, TEM and PFGE cluster 1 isolated from wound of patient by vitek-2 method in presence of beta-lactamase inhibitor Tazobactam; procedure, shortened: as §1
# Escherichia coli [10] = assay: Antimicrobial activity against Escherichia coli isolate 386T expressing beta-lactamase KPC2, OXA-9 and PFGE cluster 1 isolated from wound of patient by vitek-2 method in presence of beta-lactamase inhibitor Tazobactam; procedure, shortened: as §4
# Escherichia coli [11] = assay: Antimicrobial activity against Escherichia coli isolate 540 expressing beta-lactamase KPC2, TEM and PFGE cluster 4 isolated from synovial fluid of patient by vitek-2 method in presence of beta-lactamase inhibitor Tazobactam; procedure, shortened: as §3
# Escherichia coli [12] = assay: Antimicrobial activity against Escherichia coli isolate 543 expressing beta-lactamase KPC2, CTX-M-15, TEM and PFGE cluster 4 isolated from synovial fluid of patient by vitek-2 method in presence of beta-lactamase inhibitor Tazobactam; procedure, shortened: as §1
# Escherichia coli [13] = assay: Antimicrobial activity against Escherichia coli isolate 543T expressing beta-lactamase KPC2 and PFGE cluster 4 isolated from synovial fluid of patient by vitek-2 method in presence of beta-lactamase inhibitor Tazobactam; procedure, shortened: as §2
# Escherichia coli [14] = assay: Antimicrobial activity against Escherichia coli isolate 544 expressing beta-lactamase KPC2, TEM and PFGE cluster 4 isolated from abscess of patient by vitek-2 method in presence of beta-lactamase inhibitor Tazobactam; procedure, shortened: as §1
# Escherichia coli [15] = assay: Antimicrobial activity against Escherichia coli isolate 547 expressing beta-lactamase KPC2, TEM and PFGE cluster 4 isolated from blood of patient by vitek-2 method in presence of beta-lactamase inhibitor Tazobactam; procedure, shortened: as §3
# Escherichia coli [16] = assay: Antimicrobial activity against Escherichia coli isolate 547T expressing beta-lactamase KPC2 and PFGE cluster 4 isolated from blood of patient by vitek-2 method in presence of beta-lactamase inhibitor Tazobactam; procedure, shortened: as §4
# Escherichia coli [17] = assay: Antimicrobial activity against Escherichia coli isolate 1679 expressing beta-lactamase KPC2, SHV-12, TEM and PFGE cluster 6 isolated from peritoneal fluid of patient by vitek-2 method in presence of beta-lactamase inhibitor Tazobactam; procedure, shortened: as §1
# Escherichia coli [18] = assay: Antimicrobial activity against Escherichia coli isolate 1679T expressing beta-lactamase KPC2, TEM and PFGE cluster 6 isolated from peritoneal fluid of patient by vitek-2 method in presence of beta-lactamase inhibitor Tazobactam; procedure, shortened: as §4
# Escherichia coli [19] = assay: Antimicrobial activity against Escherichia coli DH10B by vitek-2 method in presence of beta-lactamase inhibitor Tazobactam; settings: K-12 DH10B
# Procedure, shortened: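 Plasmid-free recipient E. coli DH10B, used as the host for electroporation transformants, was tested for susceptibility on the automated Vitek-2 system.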
# Escherichia coli [20] = assay: Antimicrobial activity against Escherichia coli isolate 157 expressing beta-lactamase KPC2, CTX-M-15, TEM and PFGE cluster 3 isolated from urine of patient by Etest
# Escherichia coli [21] = assay: Antimicrobial activity against Escherichia coli isolate 157T expressing beta-lactamase KPC2 and PFGE cluster 3 isolated from urine of patient by Etest
# Procedure, shortened: (§5)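 Transformant strains. Plasmids purified from the clinical isolates were electroporated into E. coli DH10B. Transformants were selected on LB agar with 100 μg/ml ampicillin, and colonies were PCR-screened for blaKPC before susceptibility testing.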
# Escherichia coli [22] = assay: Antimicrobial activity against Escherichia coli isolate 329 expressing beta-lactamase KPC2, CTX-M-2, TEM and PFGE cluster 2 isolated from blood of patient by Etest
# Escherichia coli [23] = assay: Antimicrobial activity against Escherichia coli isolate 329T expressing beta-lactamase KPC2 and PFGE cluster 2 isolated from blood of patient by Etest; procedure, shortened: as §5
# Escherichia coli [24] = assay: Antimicrobial activity against Escherichia coli isolate 339 expressing beta-lactamase KPC2, TEM and PFGE cluster 5 isolated from peritoneal fluid of patient by Etest
# Escherichia coli [25] = assay: Antimicrobial activity against Escherichia coli isolate 339T expressing beta-lactamase KPC2 and PFGE cluster 5 isolated from peritoneal fluid of patient by Etest; procedure, shortened: as §5
# Escherichia coli [26] = assay: Antimicrobial activity against Escherichia coli isolate 360 expressing beta-lactamase KPC2, CTX-M-15, OXA-9, TEM and PFGE cluster 1 isolated from urine of patient by Etest
# Escherichia coli [27] = assay: Antimicrobial activity against Escherichia coli isolate 360T expressing beta-lactamase KPC2, OXA-9 and PFGE cluster 1 isolated from urine of patient by Etest; procedure, shortened: as §5
# Escherichia coli [28] = assay: Antimicrobial activity against Escherichia coli isolate 386 expressing beta-lactamase KPC2, CTX-M-15, OXA-9, TEM and PFGE cluster 1 isolated from wound of patient by Etest
# Escherichia coli [29] = assay: Antimicrobial activity against Escherichia coli isolate 386T expressing beta-lactamase KPC2, OXA-9 and PFGE cluster 1 isolated from wound of patient by Etest; procedure, shortened: as §5
# Escherichia coli [30] = assay: Antimicrobial activity against Escherichia coli isolate 540 expressing beta-lactamase KPC2, TEM and PFGE cluster 4 isolated from synovial fluid of patient by Etest
# Escherichia coli [31] = assay: Antimicrobial activity against Escherichia coli isolate 543 expressing beta-lactamase KPC2, CTX-M-15, TEM and PFGE cluster 4 isolated from synovial fluid of patient by Etest
# Escherichia coli [32] = assay: Antimicrobial activity against Escherichia coli isolate 543T expressing beta-lactamase KPC2 and PFGE cluster 4 isolated from synovial fluid of patient by Etest; procedure, shortened: as §5
# Escherichia coli [33] = assay: Antimicrobial activity against Escherichia coli isolate 544 expressing beta-lactamase KPC2, TEM and PFGE cluster 4 isolated from abscess of patient by Etest
# Escherichia coli [34] = assay: Antimicrobial activity against Escherichia coli isolate 547 expressing beta-lactamase KPC2, TEM and PFGE cluster 4 isolated from blood of patient by Etest
# Escherichia coli [35] = assay: Antimicrobial activity against Escherichia coli isolate 547T expressing beta-lactamase KPC2 and PFGE cluster 4 isolated from blood of patient by Etest; procedure, shortened: as §5
# Escherichia coli [36] = assay: Antimicrobial activity against Escherichia coli isolate 1679 expressing beta-lactamase KPC2, SHV-12, TEM and PFGE cluster 6 isolated from peritoneal fluid of patient by Etest
# Escherichia coli [37] = assay: Antimicrobial activity against Escherichia coli isolate 1679T expressing beta-lactamase KPC2, TEM and PFGE cluster 6 isolated from peritoneal fluid of patient by Etest; procedure, shortened: as §5
# Escherichia coli [38] = assay: Antimicrobial activity against Escherichia coli DH10B by Etest; settings: K-12 DH10B
Compound,MIC (Escherichia coli [21]),MIC (Escherichia coli [22]),MIC (Escherichia coli [23]),MIC (Escherichia coli [24]),MIC (Escherichia coli [25]),MIC (Escherichia coli [27]),MIC (Escherichia coli [28]),MIC (Escherichia coli [29]),MIC (Escherichia coli [30]),MIC (Escherichia coli [31]),MIC (Escherichia coli [32]),MIC (Escherichia coli [33]),MIC (Escherichia coli [34]),MIC (Escherichia coli [35]),MIC (Escherichia coli [36]),MIC (Escherichia coli [37]),MIC (Escherichia coli [38]),further results
CCN1CCN(C(=O)N[C@@H](C(=O)N[C@@H]2C(=O)N3[C@@H]2SC(C)(C)[C@@H]3C(=O)O)c2ccccc2)C(=O)C1=O [PIPERACILLIN],–,–,–,–,–,–,–,–,–,–,–,–,–,–,–,–,–,MIC (Escherichia coli [1]): > 128 mg/L; MIC (Escherichia coli [2]): > 128 mg/L; MIC (Escherichia coli [3]): > 128 mg/L; MIC (Escherichia coli [4]): > 128 mg/L; MIC (Escherichia coli [5]): 64 mg/L; MIC (Escherichia coli [6]): 64 mg/L; MIC (Escherichia coli [7]): > 128 mg/L; MIC (Escherichia coli [8]): 64 mg/L; MIC (Escherichia coli [9]): > 128 mg/L; MIC (Escherichia coli [10]): 64 mg/L; MIC (Escherichia coli [11]): 64 mg/L; MIC (Escherichia coli [12]): > 128 mg/L; MIC (Escherichia coli [13]): > 128 mg/L; MIC (Escherichia coli [14]): > 128 mg/L; MIC (Escherichia coli [15]): 64 mg/L; MIC (Escherichia coli [16]): 64 mg/L; MIC (Escherichia coli [17]): > 128 mg/L; MIC (Escherichia coli [18]): 64 mg/L; MIC (Escherichia coli [19]): > 1 mg/L
CN(C)c1cc(NC(=O)CNC(C)(C)C)c(O)c2c1C[C@H]1C[C@H]3[C@H](N(C)C)C(O)=C(C(N)=O)C(=O)[C@@]3(O)C(O)=C1C2=O [TIGECYCLINE],0.19 mg/L,0.19 mg/L,0.125 mg/L,0.19 mg/L,0.19 mg/L,0.125 mg/L,0.75 mg/L,0.19 mg/L,0.19 mg/L,0.19 mg/L,0.125 mg/L,0.38 mg/L,0.125 mg/L,0.125 mg/L,0.125 mg/L,0.38 mg/L,0.125 mg/L,"MIC (Escherichia coli [20]; isolate 157, Urine): 0.38 mg/L; MIC (Escherichia coli [26]; isolate 360, Urine): 0.75 mg/L"
COLISTIN,0.047 mg/L,0.19 mg/L,0.047 mg/L,0.125 mg/L,0.047 mg/L,0.094 mg/L,0.125 mg/L,0.047 mg/L,0.125 mg/L,0.125 mg/L,0.047 mg/L,0.19 mg/L,0.19 mg/L,0.047 mg/L,0.38 mg/L,0.047 mg/L,0.047 mg/L,MIC (Escherichia coli [20]): 0.125 mg/L; MIC (Escherichia coli [26]): 0.19 mg/L
